Measurements from ChEMBL document CHEMBL1765020, “Synthesis and structure-affinity relationships of novel dibenzylideneacetone derivatives as probes for β-amyloid plaques” (J Med Chem, 2011).

Test: Displacement of [125I]IMPY from amyloid beta (1 to 42) aggregate after 2 hrs by gamma counting
In short: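 Competition binding in 1 mL PBS (0.2 M, pH 7.4). Aggregated Aβ1-42 fibrils (60 nM final) with [125I]IMPY and inhibitor at 10^-5 to 10^-10 M, added in ethanol. Nonspecific binding was defined with 1 μM IMPY. Incubated 2 h at 37 °C with shaking, then vacuum-filtered through glass fibre filters and the bound fraction gamma-counted. IC50 was converted to Ki by Cheng-Prusoff; triplicate, mean ± SD.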

SMILES | Ki [nM]
CN(C)c1ccc(/C=C/C(=O)/C=C/c2ccccn2)cc1 | 23
CN(C)c1ccc(/C=C/C(=O)/C=C/c2ccccc2N)cc1 | 8.4
CN(C)c1ccc(/C=C/C(=O)/C=C/c2ccccc2[N+](=O)[O-])cc1 | 18.8
COc1cc(/C=C/C(=O)/C=C/c2ccc(N(C)C)cc2)cc(OC)c1OC | 5.2
COc1ccc2cc(/C=C/C(=O)/C=C/c3ccc(N(C)C)cc3)ccc2c1 | 2.5
CN(C)c1ccc(/C=C2\CCC/C(=C\c3ccc(N(C)C)cc3)C2=O)cc1 | 1
CN(C)c1ccc(/C=C/C(=O)/C=C/c2cccc(N)c2)cc1 | 13.7
CN(C)c1ccc(/C=C/C(=O)/C=C/c2ccc(OCCF)cc2)cc1 | 5.6
CN(C)c1ccc(/C=C/C(=O)/C=C/c2c(Cl)cccc2Cl)cc1 | 18.5
CN(C)c1ccc(/C=C/C(=O)/C=C/c2cccc(I)c2)cc1 | 5.5
CN(C)c1ccc(/C=C/C(=O)/C=C/c2ccc(Br)cc2)cc1 | 2.8
O=C1/C(=C/c2ccccc2)CCC/C1=C\c1ccccc1 [2,6-DIBENZYLIDENECYCLOHEXANONE] | 704
CN(C)c1ccc(/C=C/C(=O)/C=C/c2ccc(C(F)(F)F)cc2)cc1 | 0.8
O=C1/C(=C/c2ccc(Cl)cc2)CCC/C1=C\c1ccc(Cl)cc1 | 11.4
CN(C)c1ccc(/C=C/C(=O)/C=C/c2cccc(N(C)C)c2)cc1 | 8
CN(C)c1ccc(/C=C/C(=O)/C=C/c2ccc(OCc3ccccc3)cc2)cc1 | 2
CCN(CC)c1ccc(/C=C/C(=O)/C=C/c2ccc(N(C)C)cc2)cc1 | 15.7
COc1cc(/C=C/C(=O)CC(=O)/C=C/c2ccc(O)c(OC)c2)ccc1O [CURCUMIN] | 49.8
CN(C)c1ccc(/C=C/C(=O)/C=C/c2cc([N+](=O)[O-])ccc2OCc2ccccc2)cc1 | 33.3
CN(C)c1ccc(/C=C/C(=O)/C=C/c2ccc(O)cc2)cc1 | 6.8
COc1cc(/C=C/C(=O)/C=C/c2ccc(N(C)C)cc2)cc(OC)c1 | 4.7
CN(C)c1ccc(/C=C/C(=O)/C=C/c2cc(C(F)(F)F)cc(C(F)(F)F)c2)cc1 | 4

SMILES | Ki [nM]
COc1ccc(/C=C/C(=O)/C=C/c2ccc(OC)cc2)cc1 | 6.5
CN(C)c1ccc(/C=C/C(=O)/C=C/c2ccc(Br)nc2)cc1 | 2.3
COc1ccc(/C=C/C(=O)/C=C/c2ccc(N(C)C)cc2)cc1OC | 5.4
CNc1ccc(/C=C/C(=O)/C=C/c2ccc(N(C)C)cc2)cc1 | 2.9
Nc1ccc(/C=C/C(=O)/C=C/c2ccc(I)cc2)cc1 | 7
CN(C)c1ccc(/C=C/C(=O)/C=C/c2cccc(F)c2)cc1 | 1.2
CN(C)c1ccc(/C=C/C(=O)/C=C/c2ccc(-c3ccc(Br)s3)s2)cc1 | 11.7
CN(C)c1ccc(/C=C/C(=O)/C=C/c2ccc(Cl)nc2)cc1 | 2.2
CN(C)c1ccc(/C=C/C(=O)/C=C/c2ccc[nH]2)cc1 | 5.8
CN(C)c1ccc(/C=C/C(=O)/C=C/c2ccco2)cc1 | 8.5
COc1ccc(/C=C/C(=O)/C=C/c2ccc(N(C)C)cc2)cc1 | 0.7
CN(C)c1ccc(/C=C/C(=O)/C=C/c2ccc(C(=O)O)cc2)cc1 | 78.1
O=C(/C=C/c1ccc(Cl)cc1)/C=C/c1ccc(Cl)cc1 | 9
CN(C)c1ccc(/C=C/C(=O)/C=C/c2ccc(F)cc2)cc1 | 3.7
CN(C)c1ccc(/C=C/C(=O)/C=C/c2c(F)cccc2Cl)cc1 | 9.2
CN(C)c1ccc(/C=C/C(=O)/C=C/c2ccc(I)nc2)cc1 | 4.8
O=C(/C=C/c1ccccc1)/C=C/c1ccccc1 | 242
CN(C)c1ccc(/C=C/C(=O)/C=C/c2cccc(Br)c2)cc1 | 1.9
CN(C)c1ccc(/C=C/C(=O)/C=C/c2ccc(N(c3ccccc3)c3ccccc3)cc2)cc1 | 131
CN(C)c1ccc(/C=C/C(=O)/C=C/c2ccc(Br)s2)cc1 | 3.8
CN(C)c1ccc(/C=C/C(=O)/C=C/c2ccc3[nH]ccc3c2)cc1 | 4.2
COc1cc(OC)c(/C=C/C(=O)/C=C/c2ccc(N(C)C)cc2)c(OC)c1 | 39.1

SMILES | Ki [nM]
CN(C)c1ccc(/C=C/C(=O)/C=C/c2ccccc2O)cc1 | 28.2
CN(C)c1ccc(/C=C/C(=O)/C=C/c2ccccc2)cc1 | 1.2
COc1ccc(/C=C2\CCC/C(=C\c3ccc(OC)cc3)C2=O)cc1 | 24.8
CN(C)c1ccc(/C=C/C(=O)/C=C/c2ccc3c(c2)OCO3)cc1 | 1.8
CNc1cccc(/C=C/C(=O)/C=C/c2ccc(N(C)C)cc2)c1 | 8.1
CN(C)c1ccc(/C=C/C(=O)/C=C/c2ccccc2Cl)cc1 | 0.9
CN(C)c1ccc(/C=C/C(=O)/C=C/c2cccc(Oc3ccccc3)c2)cc1 | 3.8
CN(C)c1ccc(/C=C/C(=O)/C=C/c2ccc(OC(c3ccccc3)(c3ccccc3)c3ccccc3)cc2)cc1 | 2.8
CN(C)c1ccc(/C=C/C(=O)/C=C/c2ccc([N+](=O)[O-])cc2)cc1 | 5.2
CN(C)c1ccc(/C=C/C(=O)/C=C/c2cccs2)cc1 | 5.3
COc1ccc(/C=C/C(=O)/C=C/c2ccc(N(C)C)cc2)c(OC)c1 | 2.8
CNc1ccccc1/C=C/C(=O)/C=C/c1ccc(N(C)C)cc1 | 2640
CN(C)c1ccc(/C=C/C(=O)/C=C/c2ccc(OCCOCCF)cc2)cc1 | 4.4
CN(C)c1ccc(/C=C/C(=O)/C=C/c2ccccc2OCc2ccccc2)cc1 | 18.6
CN(C)c1ccc(/C=C/C(=O)/C=C/c2cc(Br)ccc2O)cc1 | 16.2
CN(C)c1ccc(/C=C/C(=O)/C=C/c2ccc(Cl)cc2)cc1 | 1.1
CN(C)c1ccc(/C=C/C(=O)/C=C/c2cccc([N+](=O)[O-])c2)cc1 | 4
CN(C)c1ccc(/C=C/C(=O)/C=C/c2ccc(N)cc2)cc1 | 3.7
COc1cc(/C=C/C(=O)/C=C/c2ccc(N(C)C)cc2)ccc1OCc1ccccc1 | 4.1
CN(C)c1ccc(/C=C/C(=O)/C=C/c2ccc(N(C)C)cc2)cc1 | 2.7
Cc1ccc(/C=C/C(=O)/C=C/c2ccc(N(C)C)cc2)cc1 | 1.3
